System: Fibroblast
Assay: Multiplex assay against human fibroblast
Format: toxicity, cell-based
In short: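 Cells stained live at seeding with Hoechst33342, BioTracker Green Microtubule Cytoskeleton Dye, MitoTracker Red and Annexin V Alexa Fluor 680 were imaged on a CQ1 microscope at 37°C and 5% CO2 after compound addition. Their classification by CellPathfinder machine-learning gating ran from Hoechst high-intensity objects versus normal cells, to healthy, pyknosed or fragmented nuclei among normal cells, to mitotic or apoptotic among pyknosed cells. Tubulin, mitochondrial-mass and membrane-permeability phenotypes are per cents of healthy-nucleus cells.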

[1] = 12 h, 1 µM, compound concentration 1 uM, replicate 1
[2] = 12 h, 1 µM, compound concentration 1 uM, replicate 2
[3] = 12 h, 10 µM, compound concentration 10 uM, replicate 1
[4] = 12 h, 10 µM, compound concentration 10 uM, replicate 2
[5] = 24 h, 1 µM, compound concentration 1 uM, replicate 1
[6] = 24 h, 1 µM, compound concentration 1 uM, replicate 2
[7] = 24 h, 10 µM, compound concentration 10 uM, replicate 1
[8] = 24 h, 10 µM, compound concentration 10 uM, replicate 2
[9] = 48 h, 1 µM, compound concentration 1 uM, replicate 1
[10] = 48 h, 1 µM, compound concentration 1 uM, replicate 2
[11] = 48 h, 10 µM, compound concentration 10 uM, replicate 1
[12] = 48 h, 10 µM, compound concentration 10 uM, replicate 2

## N#Cc1cccc(C(=O)Nc2cc(-c3ccccc3)nn2-c2ccccc2)c1
[1]
  Population Apoptotic (%): 66%
  Population Fragmented Nuclei (%): 21%
  Population Healthy Nuclei (%): 48%
  Population Hoechst High Intensity Objects (%): 11%
  Population Membrane Permeable-Phenotype (%): 22%
  Population Mitochondria Different-Phenotype (%): 6%
  Population Mitotic Cells (%): 34%
  Population Normal (%): 88%
  Population Pyknosed Nuclei (%): 30%
  Population Tubulin-Different-Phenotype (%): 48%
  Total Cell Count: 186
[2]
  Population Apoptotic (%): 16%
  Population Fragmented Nuclei (%): 5%
  Population Healthy Nuclei (%): 84%
  Population Hoechst High Intensity Objects (%): 3%
  Population Membrane Permeable-Phenotype (%): 6%
  Population Mitochondria Different-Phenotype (%): 8%
  Population Mitotic Cells (%): 83%
  Population Normal (%): 96%
  Population Pyknosed Nuclei (%): 10%
  Population Tubulin-Different-Phenotype (%): 16%
  Total Cell Count: 59
[3]
  Population Apoptotic (%): 50%
  Population Fragmented Nuclei (%): 15%
  Population Healthy Nuclei (%): 42%
  Population Hoechst High Intensity Objects (%): 8%
  Population Membrane Permeable-Phenotype (%): 23%
  Population Mitochondria Different-Phenotype (%): 15%
  Population Mitotic Cells (%): 50%
  Population Normal (%): 91%
  Population Pyknosed Nuclei (%): 42%
  Population Tubulin-Different-Phenotype (%): 82%
  Total Cell Count: 134
[4]
  Population Apoptotic (%): 45%
  Population Fragmented Nuclei (%): 9%
  Population Healthy Nuclei (%): 60%
  Population Hoechst High Intensity Objects (%): 9%
  Population Membrane Permeable-Phenotype (%): 15%
  Population Mitochondria Different-Phenotype (%): 84%
  Population Mitotic Cells (%): 55%
  Population Normal (%): 90%
  Population Pyknosed Nuclei (%): 30%
  Population Tubulin-Different-Phenotype (%): 97%
  Total Cell Count: 72
[5]
  Population Apoptotic (%): 47%
  Population Fragmented Nuclei (%): 17%
  Population Healthy Nuclei (%): 49%
  Population Hoechst High Intensity Objects (%): 8%
  Population Membrane Permeable-Phenotype (%): 34%
  Population Mitochondria Different-Phenotype (%): 6%
  Population Mitotic Cells (%): 52%
  Population Normal (%): 91%
  Population Pyknosed Nuclei (%): 33%
  Population Tubulin-Different-Phenotype (%): 69%
  Total Cell Count: 180
[6]
  Population Apoptotic (%): 14%
  Population Fragmented Nuclei (%): 3%
  Population Healthy Nuclei (%): 86%
  Population Hoechst High Intensity Objects (%): 4%
  Population Membrane Permeable-Phenotype (%): 1%
  Population Mitochondria Different-Phenotype (%): 8%
  Population Mitotic Cells (%): 85%
  Population Normal (%): 95%
  Population Pyknosed Nuclei (%): 10%
  Population Tubulin-Different-Phenotype (%): 7%
  Total Cell Count: 68
[7]
  Population Apoptotic (%): 45%
  Population Fragmented Nuclei (%): 20%
  Population Healthy Nuclei (%): 39%
  Population Hoechst High Intensity Objects (%): 6%
  Population Membrane Permeable-Phenotype (%): 36%
  Population Mitochondria Different-Phenotype (%): 4%
  Population Mitotic Cells (%): 54%
  Population Normal (%): 93%
  Population Pyknosed Nuclei (%): 39%
  Population Tubulin-Different-Phenotype (%): 93%
  Total Cell Count: 119
[8]
  Population Apoptotic (%): 42%
  Population Fragmented Nuclei (%): 9%
  Population Healthy Nuclei (%): 67%
  Population Membrane Permeable-Phenotype (%): 30%
  Population Mitochondria Different-Phenotype (%): 71%
  Population Mitotic Cells (%): 57%
  Population Pyknosed Nuclei (%): 22%
  Population Tubulin-Different-Phenotype (%): 95%
  Total Cell Count: 66
[9]
  Population Apoptotic (%): 57%
  Population Fragmented Nuclei (%): 31%
  Population Healthy Nuclei (%): 44%
  Population Hoechst High Intensity Objects (%): 12%
  Population Membrane Permeable-Phenotype (%): 26%
  Population Mitochondria Different-Phenotype (%): 3%
  Population Mitotic Cells (%): 42%
  Population Normal (%): 87%
  Population Pyknosed Nuclei (%): 24%
  Population Tubulin-Different-Phenotype (%): 50%
  Total Cell Count: 166
[10]
  Population Apoptotic (%): 0%
  Population Fragmented Nuclei (%): 28%
  Population Healthy Nuclei (%): 69%
  Population Hoechst High Intensity Objects (%): 8%
  Population Membrane Permeable-Phenotype (%): 12%
  Population Mitochondria Different-Phenotype (%): 5%
  Population Mitotic Cells (%): 100%
  Population Normal (%): 91%
  Population Pyknosed Nuclei (%): 1%
  Population Tubulin-Different-Phenotype (%): 57%
  Total Cell Count: 112
[11]
  Population Apoptotic (%): 41%
  Population Fragmented Nuclei (%): 30%
  Population Healthy Nuclei (%): 40%
  Population Hoechst High Intensity Objects (%): 12%
  Population Membrane Permeable-Phenotype (%): 28%
  Population Mitochondria Different-Phenotype (%): 4%
  Population Mitotic Cells (%): 58%
  Population Normal (%): 87%
  Population Pyknosed Nuclei (%): 28%
  Population Tubulin-Different-Phenotype (%): 95%
  Total Cell Count: 126
[12]
  Population Apoptotic (%): 23%
  Population Fragmented Nuclei (%): 45%
  Population Healthy Nuclei (%): 45%
  Population Hoechst High Intensity Objects (%): 34%
  Population Membrane Permeable-Phenotype (%): 25%
  Population Mitochondria Different-Phenotype (%): 1%
  Population Mitotic Cells (%): 76%
  Population Normal (%): 65%
  Population Pyknosed Nuclei (%): 9%
  Total Cell Count: 214

— ChEMBL document CHEMBL4689842, “EUbOPEN Chemogenomics Library wave 1” (2021)
